Experimental findings from ChEMBL document CHEMBL3997850 (ACS Med Chem Lett, 2017) are described below.

In one series the target is Cytochrome P450 2C9 (Homo sapiens, UniProt P11712). In words: Inhibition of recombinant human CYP2C9 assessed as decrease in hydroxylation of 7-methoxy-4-(trifluoromethyl)-coumarin by fluorimetric method. It counts as ADME. The settings on record: recombinant enzyme. The essentials:
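Recombinant human isozymes with substrate at Km concentration: CYP2C9 with 7-methoxy-4-(trifluoromethyl)coumarin, CYP2D6 with 7-methoxy-4-methylcoumarin. Hydroxylation read fluorimetrically, inhibitor 0–25 µM.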

The nature of series [1]: Oral bioavailability in rat at 5 mg/kg by LC/MS/MS analysis. The series is classed as ADME, organism-based. Particulars: in vivo; call rule not given here. The gist of the method:
(§1)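 Male rats, 5 mg/kg IV in 10% DMAC/saline or 5 mg/kg oral in 0.5% aqueous methylcellulose. Plasma (EDTA) sampled pre-dose to 24 h. Quantified by acetonitrile precipitation and LC/MS/MS (2–10000 nM range, 0.1 mL). Non-compartmental analysis of concentration–time data.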

The next series deals with Canis familiaris. Kind of series: AUC in beagle dog at 5 mg/kg, iv or 10 mg/kg, po by LC/MS/MS analysis. The series is classed as ADME, organism-based, Canis lupus familiaris. The settings on record: in vivo. The gist of the method: (§2)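 Male beagle dogs dosed 5 mg/kg IV in 10% DMAC in saline or 10 mg/kg oral in 5% DMAC in 0.5% methylcellulose. EDTA blood taken from pre-dose to 24 h and spun to plasma. Plasma proteins precipitated with acetonitrile, then LC/MS/MS (linear 2–10000 nM, 0.1 mL plasma). Parameters derived by non-compartmental analysis.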

Series [2] in a line: Clearance in cynomolgus monkey at 4 mg/kg, iv or 10 mg/kg, po by LC/MS/MS analysis. It counts as ADME, organism-based, Macaca fascicularis. The settings on record: in vivo. The essentials:
(§3)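 Male cynomolgus monkeys given 4 mg/kg IV (5% DMAC, 40% propylene glycol in saline) or 10 mg/kg orally (0.5% methylcellulose). EDTA plasma collected pre-dose through 24 h. Acetonitrile protein precipitation, then LC/MS/MS quantification, linear 2–10000 nM. PK parameters by standard non-compartmental methods.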

Series [3] is described as follows: AUC in mouse CT26 cells allografted immunocompetent Balb/c mouse model at 30 mg/kg, po by LC/MS/MS analysis. It counts as ADME, organism-based. The settings on record: in vivo.
Series [4] deals with Mus musculus. In words: Toxicity in mouse up to 2000 mg/kg/day after 28 days by histopathology test. It counts as organism-based. The settings on record: in vivo, 672 h.
For another series, the system named is Rattus norvegicus. Kind of series: AUC in rat at 5 mg/kg, iv or 5 mg/kg, po by LC/MS/MS analysis. The settings on record: in vivo. The series is classed as ADME, organism-based. The gist of the method:
as §1

Series [5] addresses T1, Nuclear receptor subfamily 1 group I member 2 (Homo sapiens, UniProt O75469).
T1 sequence (O75469 whole entry): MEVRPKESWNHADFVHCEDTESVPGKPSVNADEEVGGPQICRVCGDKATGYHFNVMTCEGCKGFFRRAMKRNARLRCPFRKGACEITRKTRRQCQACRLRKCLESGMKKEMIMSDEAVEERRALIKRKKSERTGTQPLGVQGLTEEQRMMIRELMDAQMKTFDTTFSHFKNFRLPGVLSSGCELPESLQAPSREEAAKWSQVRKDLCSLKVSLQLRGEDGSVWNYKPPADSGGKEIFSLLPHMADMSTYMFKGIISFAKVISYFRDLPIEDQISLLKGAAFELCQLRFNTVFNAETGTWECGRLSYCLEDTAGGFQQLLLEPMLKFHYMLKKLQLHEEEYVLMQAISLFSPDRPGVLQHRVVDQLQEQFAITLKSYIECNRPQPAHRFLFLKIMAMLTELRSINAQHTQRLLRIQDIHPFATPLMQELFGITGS
Kind of series: Induction of PXR (unknown origin) expressed in human HepG2 cells after 24 hrs by dual-glo luciferase reporter gene assay. It counts as ADME, cell-based. The gist of the method: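 HepG2 cells transfected with human or rat PXR/CYP3A4 reporter, grown 24 h in phenol-red-free MEM with 2 mM L-glutamine and 10% charcoal-stripped FBS at 37 °C, 5% CO2. Compound added at 10 µM final with 0.6% DMSO for 24 h. Dual-Glo firefly then Renilla luminescence read; firefly/Renilla ratio normalized to control-compound wells as % induction.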

A short description of series [6]: Half life in cynomolgus monkey at 4 mg/kg, iv by LC/MS/MS analysis. It counts as ADME, organism-based, Macaca fascicularis. The settings on record: in vivo. The essentials: as §3
A short description of series [7]: Half life in cynomolgus monkey at 10 mg/kg, po by LC/MS/MS analysis. The series is classed as ADME, organism-based, Macaca fascicularis. Particulars: in vivo. The gist of the method: as §3
Series [8] relates to Mus musculus. Kind of series: Toxicity in mouse assessed as effect on food consumption up to 2000 mg/kg/day after 28 days. The series is classed as organism-based. The settings on record: in vivo, 672 h.
Series [9] is described as follows: Volume of distribution at steady state in beagle dog at 5 mg/kg, iv or 10 mg/kg, po by LC/MS/MS analysis. It counts as ADME, organism-based, Canis lupus familiaris. Particulars: in vivo, read-out: Vdss. The gist of the method:
as §2

Series [10] in a line: Clearance in beagle dog at 5 mg/kg, iv or 10 mg/kg, po by LC/MS/MS analysis. It counts as ADME, organism-based, Canis lupus familiaris. Particulars: in vivo. The gist of the method:
as §2

The test system of series [11] is Mus musculus. In words: Toxicity in mouse assessed as change in body weight up to 2000 mg/kg/day after 28 days. It counts as organism-based. The settings on record: in vivo, 672 h.

Cytochrome P450 2C9, sequence (P11712 whole entry): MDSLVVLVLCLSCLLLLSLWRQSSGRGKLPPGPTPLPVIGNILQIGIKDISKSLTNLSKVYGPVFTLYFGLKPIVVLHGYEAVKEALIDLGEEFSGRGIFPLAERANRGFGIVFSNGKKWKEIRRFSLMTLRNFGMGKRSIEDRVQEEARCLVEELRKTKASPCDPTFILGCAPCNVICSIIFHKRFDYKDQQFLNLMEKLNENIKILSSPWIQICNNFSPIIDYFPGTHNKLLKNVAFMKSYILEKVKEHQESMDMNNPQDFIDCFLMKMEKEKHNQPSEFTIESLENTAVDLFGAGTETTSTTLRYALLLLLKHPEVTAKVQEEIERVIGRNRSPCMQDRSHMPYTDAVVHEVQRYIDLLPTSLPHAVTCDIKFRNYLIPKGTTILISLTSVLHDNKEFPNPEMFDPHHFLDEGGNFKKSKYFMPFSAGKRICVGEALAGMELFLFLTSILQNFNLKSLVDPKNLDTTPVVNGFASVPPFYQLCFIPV

Take `NS(=O)(=O)NCCNc1nonc1C(=NO)Nc1ccc(F)c(Br)c1` [EPACADOSTAT]: the “inhibition (INH)” value on Cytochrome P450 2C9 is reported as “Not Active”. For the same compound, in series [1], the bioavailability was 11%. Moreover, the AUC in the series with Canis familiaris came to 29 µM·h; in series [3] it was 15 µM·h; in the series with Rattus norvegicus, 1.3 µM·h. Also, the clearance is 13.3 mL/min/kg in series [2] and 8.33 mL/min/kg in [10]. The Activity result in the series on Mus musculus [4] was “Non-Toxic”; in series [5] it was “Not Active”; in the series with Mus musculus [8], “Non-Toxic”; in the series on Mus musculus [11] it was “Non-Toxic”. In addition, the half-life in series [6] is 3.3 h; in series [7], 2.7 h. Further, the Vd in series [9] is 0.7 L/kg.
